Screening results as filed in PubChem BioAssay.
Most compounds without a hit are left out; they make up all but 2.7% or so of the library.
PAFAH1B2 inh – PAFAH1B2 (human) inhibition; P68402; recombinant PAFAH1B2, FP-rhodamine activity probe, fluorescence polarization; inhibition, % at 3.39 µM; 340,000 compounds, 1.2% hits; AID 492953;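 active means inhibition above the mean of all tested compounds plus 3 SD, cut at about 24% in these data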;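 further: 0% = enzyme with DMSO and 100% = wells lacking PAFAH1B2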
PAFAH1B3 inh – PAFAH1B3 (human) inhibition | inhibition, % at 3.39 µM | 340,000 compounds, 0.28% hits | recombinant PAFAH1B3, FP-rhodamine probe, fluorescence polarization;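 active means inhibition above the screen-wide average of all tested compounds plus 3 SD, cut at about 25% in these data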;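 further: 0% = enzyme with DMSO only and 100% = wells lacking PAFAH1B3 protein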
pPAFAH FP inh – pPAFAH (human) enzyme inhibition. recombinant pPAFAH, FP-rhodamine probe fluorescence polarization. inhibition, % at 3.39 µM. 330,000 compounds, 1.5% hits. AID 463082;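 active means inhibition above the mean inhibition across the screen plus 3 SD, cut at about 25% in these data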;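 further: inhibitors block binding of the rhodamine activity-based probe so polarization drops; 0% = enzyme with DMSO and 100% = wells lacking pPAFAH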
ARFGAP1 inh – inhibitors of rat ARFGAP1; Arfgap1-stimulated ARF1 GTP hydrolysis, GDP FP detection; 360,000 compounds, 0.26% hits; Q62848; inhibition, % at 16.5 µM;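 active means inhibition above a per-plate limit, mean inhibition of low control wells plus 3 SD, cut at about 25% in these data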;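 further: 0% = DMSO wells with enzyme and 100% = wells lacking Arfgap1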
Target sequence (Q62848 1-136 limits assumed): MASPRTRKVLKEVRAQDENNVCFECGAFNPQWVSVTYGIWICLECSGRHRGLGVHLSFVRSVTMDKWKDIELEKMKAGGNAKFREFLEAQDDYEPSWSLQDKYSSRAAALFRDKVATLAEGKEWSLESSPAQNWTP
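Material – truncated rat Arfgap1 GAP domain · Buffer or medium – HEPES-based buffer, pH 7.5 · Reagent – human ARF1(Δ1-17)-GTP substrate · Dosing – 16.5 µM single point, 1.26% DMSO · Schedule – GTP hydrolysis reaction 2 h at 25 °C · Technique – GDP detection by fluorescence polarization · Benchmarks – No-Arfgap1 wells (100%) versus DMSO full-reaction wells (0%) · Repeats – single replicate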
PAFAH2 inh – inhibitors of human PAFAH2; Q99487; recombinant PAFAH2, FP-rhodamine activity probe, fluorescence polarization; inhibition, % at 3.39 µM; 340,000 compounds, 0.99% hits;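 active means inhibition above the mean over all tested compounds plus 3 SD, cut at about 30% in these data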;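 further: inhibitors block probe labeling of enzyme so polarization drops; 0% = enzyme with DMSO and 100% = wells lacking PAFAH2 protein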
ASAP1 GAP inh – ASAP1 ArfGAP inhibition | inhibition, % at 16.5 µM | ASAP1-stimulated ARF1 GTP hydrolysis, GDP FP detection | Q9ULH1 | 360,000 compounds, 0.19% hits; in the data active means inhibition above about 25%;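 further: 0% = vehicle with enzyme and substrate and 100% = no enzyme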
Target sequence (Q9ULH1 325-724 limits assumed): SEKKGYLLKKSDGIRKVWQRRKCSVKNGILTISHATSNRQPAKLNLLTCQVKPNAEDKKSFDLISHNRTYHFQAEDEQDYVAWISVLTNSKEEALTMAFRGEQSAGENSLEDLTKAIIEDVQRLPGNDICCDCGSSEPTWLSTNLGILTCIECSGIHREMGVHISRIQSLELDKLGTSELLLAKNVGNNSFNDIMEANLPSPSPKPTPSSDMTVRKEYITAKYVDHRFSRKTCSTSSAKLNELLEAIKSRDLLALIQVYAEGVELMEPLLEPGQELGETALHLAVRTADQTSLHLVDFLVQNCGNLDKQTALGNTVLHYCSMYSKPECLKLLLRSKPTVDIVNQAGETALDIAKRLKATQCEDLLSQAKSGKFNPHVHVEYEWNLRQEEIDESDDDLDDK
ARFGAP1 confirm – confirmation of rat ARFGAP1 inhibitors; shares compounds with ARFGAP1 inh; ARFGAP1-stimulated ARF1 GTP hydrolysis, GDP tracer FP; inhibition, % at 16.5 µM; 890 compounds, 30% hits; AID 651608;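 active means average inhibition over triplicates above the hit cutoff set in the earlier primary screen, cut at about 25% in these data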;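 further: 0% = Arfgap1 plus ARF1-GTP with DMSO and 100% = wells lacking Arfgap1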
The depositor's hits bear a star; x = no result given.

SMILES	PAFAH1B2 inh	PAFAH1B3 inh	pPAFAH FP inh	ARFGAP1 inh	PAFAH2 inh	ASAP1 GAP inh	ARFGAP1 confirm
C[C@@H]1CN([C@@H](C)CO)C(=O)c2cc(NS(C)(=O)=O)ccc2O[C@@H](C)CCCCO[C@H]1CN(C)Cc1ccc2c(c1)OCO2	x	x	x	12.4	x	-2.9	x
CC(C)(CO)CNC1CCCN(C2Cc3ccccc3C2)C1 (stereo not drawn)	3.3	2.9	-7.5	24.7*	-2.6	7.3	2.7
CCN(CC)S(=O)(=O)c1ccc(NC(=O)c2ccc(OCC3CCCO3)cc2)cc1 (stereo not drawn)	-3.7	-5.7	4.6	2.8	-1.6	0.6	x
CC(C)NC(=O)Cn1c(SCC(=O)N2c3ccccc3CC2C)nc2ccccc21 (stereo not drawn)	3.2	4.0	-3.7	30.7*	8.1	1.0	1.2
COc1ccc2cc(C(=O)/C=C/c3cc(OC)c(O)c(OC)c3)ccc2c1	3.1	5.1	21.3	25.6*	1.4	14.5	13.4
CCC(CCC(=O)Nc1cccc([N+](=O)[O-])c1)C(=O)O (stereo not drawn)	2.1	3.2	1.5	-1.7	2.4	1.2	x
CN(c1ccc(OCC(=O)Nc2ccc3[nH]c(=O)[nH]c3c2)cc1)S(=O)(=O)c1ccc(Cl)cc1	4.4	2.6	7.8	30.2*	7.2	8.7	-11.4
O=C1NC(c2cccc(OCc3ccccc3)c2)Nc2ccccc21 (stereo not drawn)	5.9	3.6	x	-7.5	3.1	-1.1	x
COc1cc(C(=O)O/N=C2\CCCc3c2ccc(OC)c3[N+](=O)[O-])cc(OC)c1OC	1.3	2.6	-1.2	25.1*	5.3	11.4	-7.1
COC(=O)[C@]12C[C@H](CC(=O)N3CCN(C(=O)c4ccco4)CC3)C(=O)N(Cc3ccccc3)C1=C[C@H](C1CCCC1)O[C@@H]2C	x	x	x	-7.3	x	-5.6	x
CCN1CCN(c2ccc(S(=O)(=O)N3CCCCC3)cc2NC(=O)/C=C/c2ccc([N+](=O)[O-])cc2)CC1	-4.5	2.2	5.0	42.5*	5.7	28.6*	45.4*
Cc1ccc(C(=O)Nc2ccc3c(c2)C(=O)NC3=O)cc1	-6.7	-14.3	-9.6	25.2*	-14.9	13.2	-3.2
O=C(Nc1ccncc1)c1cc(-c2ccccc2)nc2ccccc12	x	x	x	-6.8	x	-2.9	x
CC(OC(=O)C1CCN(c2ccc(C(F)(F)F)cn2)CC1)C(=O)Nc1cccc([N+](=O)[O-])c1 (stereo not drawn)	2.6	2.6	1.9	26.7*	1.1	-4.1	9.4
O=C1c2[nH]nc(-c3ccccc3)c2C(c2cccc(C(F)(F)F)c2)N1c1ccccc1 (stereo not drawn)	x	x	x	-5.0	x	-3.0	x
COC(=O)c1cc(C(=O)OCC(=O)Nc2ccc(N3CCOCC3)cc2)cc([N+](=O)[O-])c1	4.3	3.6	2.0	5.7	10.2	5.5	x
N#C/C(=C/c1ccc(N2CCCC2)c([N+](=O)[O-])c1)c1nc2ccccc2[nH]1	4.3	4.0	3.8	-13.5	5.1	2.1	x
COc1ccc(C(=O)OCC(=O)NC(=O)NC2CCCC2)c(OC)c1	1.3	5.1	2.8	7.1	24.9	-6.5	x
ON1C(c2ccc(Cl)cc2Cl)N(O)[C@H]2CCCC[C@H]21 (stereo partly drawn)	12.6	5.2	1.4	4.7	11.9	2.0	x
C[C@H]1CN(S(=O)(=O)C(C)(C)C)[C@@H](CCO)/C1=C\CCO	x	x	x	1.0	x	6.2	x
COc1ccc(CC(=O)Nc2cc(S(=O)(=O)N3CCCCC3)ccc2C)cc1	2.7	0.1	x	11.8	8.0	10.9	x
CCNC(=O)NC(=O)COC(=O)c1cccc(NS(=O)(=O)/C=C/c2ccccc2)c1	0.7	-7.8	3.6	-2.8	4.1	-0.5	x
CCOC(=O)c1c(C)[nH]c(C(=O)OCc2ccccc2)c1C	0.6	5.2	21.8	9.7	-8.0	9.5	x
Nc1[nH]c(C(=O)c2ccccc2)c(-c2ccccn2)c1C(=O)c1c[nH]c2ccccc12	x	x	x	-6.3	x	-9.1	x
COc1cc(C(=O)Nc2ccc3nc(N4CCN(C)CC4)cc(C)c3c2)cc(OC)c1OC	1.1	3.4	7.5	28.9*	5.8	12.0	25.4*
SMILES	PAFAH1B2 inh	PAFAH1B3 inh	pPAFAH FP inh	ARFGAP1 inh	PAFAH2 inh	ASAP1 GAP inh	ARFGAP1 confirm
COC(=O)c1nnn(-c2cccc(Cl)c2)c1C(=O)OC	4.0	1.9	6.4	25.4*	3.5	-1.2	4.5
COC(=O)c1ccccc1S(=O)(=O)N1CCC(C(=O)NCc2ccccn2)CC1	x	x	x	5.8	x	-7.2	x
CCCc1ccc(Oc2cn[nH]c2-c2ccc(O)cc2O)cc1	0.5	3.8	10.7	29.9*	7.4	14.8	18.4
CCOc1ccc(-c2nnn(CC(=O)NCc3ccc4c(c3)OCO4)n2)cc1	-1.3	-11.3	1.9	29.1*	1.8	-2.8	11.6
CCOC(=O)C1=CCN(S(=O)(=O)c2ccccc2Cl)C1c1ccc(Cl)cc1 (stereo not drawn)	x	x	x	7.5	x	3.1	x
CC1CCCC(NC(=O)COC(=O)COc2ccccc2Cl)C1C (stereo not drawn)	-1.6	1.0	0.0	0.4	4.3	-2.9	x
Cc1ccc(NC(=O)C2C3/C=C\CCCCC32)cc1C (stereo not drawn)	-3.5	-8.3	5.0	44.2*	0.4	9.4	-3.0
O=C(O)C1CCCN(S(=O)(=O)c2ccc(Br)s2)C1 (stereo not drawn)	12.0	8.0	3.6	-8.4	5.1	16.7	x
CCN(CC)CCNC(=O)c1ccc(NC(=O)c2cn(-c3ccccc3)nc2-c2cccs2)cc1	-11.5	-16.8	-21.0	39.0*	-10.7	13.9	55.9*
O=C(Nc1ccc(-c2cn3ccccc3n2)cc1)c1cccs1	4.3	-0.4	1.6	24.6*	3.5	-1.9	86.5*
COc1ccc(Cl)cc1NC(=O)c1nnn(CC(=O)Nc2ccc3c(c2)OCO3)c1N	-9.7	-14.2	-13.1	94.5*	-15.4	17.5	132.5*
Cc1ccccc1C(=O)N1CCN(c2ncccn2)CC1	1.5	-1.9	-6.2	69.6*	-0.2	-9.4	1.7
COc1cc2cc(C(=O)NC(C)c3cccc4ccccc34)c(N)nc2cc1OC (stereo not drawn)	x	x	x	25.3*	x	19.3	7.1
COc1cc(/C=C(\C#N)c2ccccn2)ccc1OCC(=O)Nc1c(Cl)cccc1Cl	-7.0	-7.9	0.9	29.0*	-9.6	9.5	31.1*
COC(=O)C(Cc1ccc(O)cc1)NC(=O)c1ccccc1 (stereo not drawn)	3.1	2.8	7.4	6.1	-2.8	-13.9	x
COc1ccc2nc(NC(=O)Cn3cnc4ccccc4c3=O)sc2c1	-1.7	5.8	0.4	27.1*	-4.1	7.5	7.5
CC(=O)n1cc(/C=N/NC(=O)c2ccc(Cl)cc2)c2ccccc21	0.9	6.2	-1.3	26.8*	0.1	2.5	-2.0
Nc1cc2[nH]c(=O)c3ccccc3c2cc1[N+](=O)[O-]	16.0	16.4	x	28.0*	16.3	-12.9	20.4
